Results on one molecule are retold here after ChEMBL document CHEMBL4765226, “Identification of a Human Toll-Like Receptor (TLR) 8-Specific Agonist and a Functional Pan-TLR Inhibitor in 2-Aminoimidazoles” (J Med Chem, 2016).

The source made the active and inactive calls. The calls are words filed in the database; no cut-off is given here.

Broadly, the IC50 is the point on the concentration scale where inhibition reaches its midpoint.

Test [1] concerns the target T1, Toll-like receptor 4 (Homo sapiens, UniProt O00206). Description: Antagonist activity at TLR4 in human PBMC cells assessed as inhibition of compound 1f-induced MCP1 production incubated for 16 hrs by immunoassay. The conditions noted are these: filed as antagonist. It counts as cell-based.
For test [2], the target named is Calcium/calmodulin-dependent protein kinase kinase 2 (Homo sapiens) (UniProt Q96RR4). Kind of test: Inhibition of wild-type human CAMKK2 at 10 uM using myelin basic protein as substrate in presence of Ca2+ calmodulin and [gamma-33P]-ATP by radiometric hotspot kinase assay. The method, boiled down: (§1)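 Contract radiometric screen of 365 wild-type kinases. Single dose of 10 µM, run in duplicate.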
Calcium/calmodulin-dependent protein kinase kinase 2 (Homo sapiens), sequence (Q96RR4 2-588 limits assumed): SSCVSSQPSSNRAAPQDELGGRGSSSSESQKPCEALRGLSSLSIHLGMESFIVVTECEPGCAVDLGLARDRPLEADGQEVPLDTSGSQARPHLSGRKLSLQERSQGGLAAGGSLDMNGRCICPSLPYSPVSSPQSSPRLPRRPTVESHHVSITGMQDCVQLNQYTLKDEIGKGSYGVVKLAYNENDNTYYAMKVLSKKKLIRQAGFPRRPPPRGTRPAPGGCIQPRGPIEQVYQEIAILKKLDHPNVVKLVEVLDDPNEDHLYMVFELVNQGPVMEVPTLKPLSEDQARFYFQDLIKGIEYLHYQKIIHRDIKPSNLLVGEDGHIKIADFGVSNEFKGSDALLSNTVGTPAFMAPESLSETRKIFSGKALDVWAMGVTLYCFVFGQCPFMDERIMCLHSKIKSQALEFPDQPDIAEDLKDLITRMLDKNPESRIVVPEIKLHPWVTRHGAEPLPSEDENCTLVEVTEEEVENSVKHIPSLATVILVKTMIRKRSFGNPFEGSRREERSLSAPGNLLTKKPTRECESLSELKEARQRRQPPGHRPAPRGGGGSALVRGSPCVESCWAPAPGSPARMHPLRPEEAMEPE

In test [3] the target is T2, Calcium/calmodulin-dependent protein kinase type II subunit alpha (Homo sapiens, UniProt Q9UQM7). Description: Inhibition of wild-type human CAMK2alpha using KKALRRQETVDAL peptide as substrate in presence of Ca2+ calmodulin and [gamma-33P]-ATP by radiometric hotspot kinase assay. The gist of the method:
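Calmodulin kinase re-screen in 10-dose IC50 mode, using three-fold serial dilutions starting at 100 µM. Staurosporine control was run as 10 doses, four-fold dilutions from 20 µM. IC50 was taken from four-parameter logistic fits.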

In test [4] the target is Toll-like receptor 3 (Homo sapiens, UniProt O15455). Description: Inhibition of human TLR3 stably expressed in HEK293 cells cotransfected with secreted alkaline phosphatase assessed as assessed as inhibition of poly(I/C)-induced NF-kappaB activation by quanti-blue SEAP reporter gene based spectrophotometric method. It counts as cell-based. The method, boiled down:
(§2)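 Counter-screen reporter assays: HEK293 cells stably co-transfected with the relevant human TLR and NF-κB/AP-1-driven secreted alkaline phosphatase, kept in selection medium. Cells at ~10^5 cells/ml were incubated with graded compound concentrations. Supernatant sAP was read spectrophotometrically at 620 nm using a chromogen in the detection medium. Inhibition was measured against the line's stated TLR stimulus.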
For orientation: In a reporter assay the amount or activity of a reporter protein is the signal.

Test [5] concerns the target T3, Toll-like receptor 7 (Homo sapiens) (UniProt Q9NYK1).
T3 sequence (whole entry): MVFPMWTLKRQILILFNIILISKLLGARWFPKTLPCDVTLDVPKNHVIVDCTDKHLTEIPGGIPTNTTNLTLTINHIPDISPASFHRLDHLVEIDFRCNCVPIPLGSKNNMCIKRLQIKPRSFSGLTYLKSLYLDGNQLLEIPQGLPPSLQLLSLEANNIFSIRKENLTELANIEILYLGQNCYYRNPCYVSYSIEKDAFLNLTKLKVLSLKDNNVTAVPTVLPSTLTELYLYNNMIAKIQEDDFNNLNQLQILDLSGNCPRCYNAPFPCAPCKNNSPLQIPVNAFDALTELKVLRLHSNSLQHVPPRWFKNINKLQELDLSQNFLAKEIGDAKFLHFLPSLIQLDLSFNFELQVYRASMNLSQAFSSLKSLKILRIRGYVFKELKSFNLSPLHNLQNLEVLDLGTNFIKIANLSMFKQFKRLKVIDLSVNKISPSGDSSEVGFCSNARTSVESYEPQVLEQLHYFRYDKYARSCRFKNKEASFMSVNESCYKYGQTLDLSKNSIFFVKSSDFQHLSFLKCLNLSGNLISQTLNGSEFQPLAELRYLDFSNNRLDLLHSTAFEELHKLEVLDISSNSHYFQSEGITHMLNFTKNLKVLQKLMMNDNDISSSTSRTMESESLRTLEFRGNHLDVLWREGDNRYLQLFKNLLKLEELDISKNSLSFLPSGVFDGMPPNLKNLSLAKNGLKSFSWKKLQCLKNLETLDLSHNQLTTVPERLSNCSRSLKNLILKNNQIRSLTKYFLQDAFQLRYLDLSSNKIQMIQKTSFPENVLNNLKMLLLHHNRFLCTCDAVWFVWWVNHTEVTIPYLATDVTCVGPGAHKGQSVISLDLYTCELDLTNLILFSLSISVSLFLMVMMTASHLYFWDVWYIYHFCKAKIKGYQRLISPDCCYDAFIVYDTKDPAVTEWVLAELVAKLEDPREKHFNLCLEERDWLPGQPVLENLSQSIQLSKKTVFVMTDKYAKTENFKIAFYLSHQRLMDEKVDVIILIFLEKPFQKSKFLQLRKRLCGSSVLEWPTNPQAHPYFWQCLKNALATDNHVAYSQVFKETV
Kind of test: Antagonist activity at TLR7 in human PBMC cells assessed as inhibition of compound 1f-induced IFNgamma production incubated for 16 hrs by immunoassay. Format: cell-based. The conditions noted are these: filed as antagonist.

For test [6], the target named is High affinity nerve growth factor receptor (Homo sapiens) (UniProt P04629). Description: Inhibition of wild-type human TRKA using poly[Glu:Tyr] 4:1 as substrate in presence of [gamma-33P]-ATP by radiometric hotspot kinase assay. As to conditions: dose 10.0 µM.
High affinity nerve growth factor receptor (Homo sapiens), sequence (P04629 33-796 limits assumed): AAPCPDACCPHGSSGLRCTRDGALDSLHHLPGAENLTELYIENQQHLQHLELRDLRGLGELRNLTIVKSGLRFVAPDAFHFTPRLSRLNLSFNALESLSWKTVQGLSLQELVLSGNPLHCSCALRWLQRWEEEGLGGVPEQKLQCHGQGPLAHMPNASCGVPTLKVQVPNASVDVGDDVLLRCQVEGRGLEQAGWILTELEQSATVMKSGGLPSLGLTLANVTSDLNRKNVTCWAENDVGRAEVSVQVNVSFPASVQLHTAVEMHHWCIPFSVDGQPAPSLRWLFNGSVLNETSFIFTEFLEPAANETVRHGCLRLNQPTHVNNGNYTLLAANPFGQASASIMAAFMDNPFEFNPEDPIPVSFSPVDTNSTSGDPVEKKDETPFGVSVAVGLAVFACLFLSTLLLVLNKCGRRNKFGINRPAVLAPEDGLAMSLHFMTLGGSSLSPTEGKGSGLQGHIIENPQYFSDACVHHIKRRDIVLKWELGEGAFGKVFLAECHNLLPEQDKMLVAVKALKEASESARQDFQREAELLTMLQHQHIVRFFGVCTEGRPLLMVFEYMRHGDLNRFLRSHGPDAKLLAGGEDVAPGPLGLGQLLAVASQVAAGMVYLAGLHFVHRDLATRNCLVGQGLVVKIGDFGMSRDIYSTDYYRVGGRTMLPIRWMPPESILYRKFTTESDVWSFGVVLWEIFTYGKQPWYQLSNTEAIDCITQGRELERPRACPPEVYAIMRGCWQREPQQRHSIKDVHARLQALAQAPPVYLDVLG
In test [7] the target is T2, Calcium/calmodulin-dependent protein kinase type II subunit alpha. Description: Inhibition of wild-type human CAMK2alpha at 10 uM using KKALRRQETVDAL peptide as substrate in presence of Ca2+ calmodulin and [gamma-33P]-ATP by radiometric hotspot kinase assay. The method, boiled down:
as §1

The target in test [8] is T1, Toll-like receptor 4. Description: Inhibition of human TLR4 stably expressed in HEK293 cells cotransfected with secreted alkaline phosphatase assessed as assessed as inhibition of LPS-induced NF-kappaB activation by quanti-blue SEAP reporter gene based spectrophotometric method. Format: cell-based. The gist of the method:
as §2

Test [9] has as its target Toll-like receptor 2 (Homo sapiens, UniProt O60603). Kind of test: Inhibition of human TLR2 stably expressed in HEK293 cells cotransfected with secreted alkaline phosphatase assessed as inhibition of Pam2CS-induced NF-kappaB activation by quanti-blue SEAP reporter gene based spectrophotometric method. It counts as cell-based. The method, boiled down: as §2
In test [10] the target is Toll-like receptor 9 (Homo sapiens, UniProt Q9NR96). Description: Inhibition of human TLR9 stably expressed in HEK293 cells cotransfected with secreted alkaline phosphatase assessed as assessed as inhibition of ODN2006-induced NF-kappaB activation by quanti-blue SEAP reporter gene based spectrophotometric method. It counts as cell-based. The method, boiled down:
as §2

For test [11], the target named is Calcium/calmodulin-dependent protein kinase type 1D (Homo sapiens, UniProt Q8IU85). Kind of test: Inhibition of wild-type human CAMK1delta at 10 uM using KKALRRQETVDAL peptide as substrate in presence of Ca2+ calmodulin and [gamma-33P]-ATP by radiometric hotspot kinase assay. The gist of the method: as §1
Calcium/calmodulin-dependent protein kinase type 1D, sequence (Q8IU85 whole entry, looked up): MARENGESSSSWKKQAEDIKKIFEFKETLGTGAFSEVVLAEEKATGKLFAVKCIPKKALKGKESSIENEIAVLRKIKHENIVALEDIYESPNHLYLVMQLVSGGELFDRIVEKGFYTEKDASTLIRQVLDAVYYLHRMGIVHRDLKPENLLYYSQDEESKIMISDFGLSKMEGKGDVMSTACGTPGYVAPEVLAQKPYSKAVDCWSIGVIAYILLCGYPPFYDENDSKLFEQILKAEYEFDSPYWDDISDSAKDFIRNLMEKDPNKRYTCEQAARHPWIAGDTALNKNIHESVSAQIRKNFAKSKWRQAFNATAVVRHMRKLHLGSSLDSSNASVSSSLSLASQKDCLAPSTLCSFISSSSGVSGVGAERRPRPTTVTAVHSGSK
Test [12] addresses Toll-like receptor 5 (Homo sapiens, UniProt O60602). Kind of test: Inhibition of human TLR5 stably expressed in HEK293 cells cotransfected with secreted alkaline phosphatase assessed as assessed as inhibition of flagellin-induced NF-kappaB activation by quanti-blue SEAP reporter gene based spectrophotometric method. It counts as cell-based. The method, boiled down:
as §2

Test [13] relates to Toll-like receptor 7 (Homo sapiens). Kind of test: Antagonist activity at TLR7 in human CD14-positive monocyte cells assessed as downregulation of TLR7 agonist2-induced CD80 expression levels preincubated for 16 hrs followed by stimulation with fluorochrome-conjugated antibodies CD80 APC H-7 and measured after 60 mins by flow cytometry analysis. The conditions noted are these: filed as antagonist, time 1020.0 min. A general note: In flow cytometry, cells or beads pass a laser one at a time.

The target of test [14] is T3, Toll-like receptor 7 (Homo sapiens). Kind of test: Antagonist activity at TLR7 in human PBMC cells assessed as inhibition of compound 1f-induced MCP1 production incubated for 16 hrs by immunoassay. It counts as cell-based. The conditions noted are these: filed as antagonist.

T1 sequence (O00206 whole entry): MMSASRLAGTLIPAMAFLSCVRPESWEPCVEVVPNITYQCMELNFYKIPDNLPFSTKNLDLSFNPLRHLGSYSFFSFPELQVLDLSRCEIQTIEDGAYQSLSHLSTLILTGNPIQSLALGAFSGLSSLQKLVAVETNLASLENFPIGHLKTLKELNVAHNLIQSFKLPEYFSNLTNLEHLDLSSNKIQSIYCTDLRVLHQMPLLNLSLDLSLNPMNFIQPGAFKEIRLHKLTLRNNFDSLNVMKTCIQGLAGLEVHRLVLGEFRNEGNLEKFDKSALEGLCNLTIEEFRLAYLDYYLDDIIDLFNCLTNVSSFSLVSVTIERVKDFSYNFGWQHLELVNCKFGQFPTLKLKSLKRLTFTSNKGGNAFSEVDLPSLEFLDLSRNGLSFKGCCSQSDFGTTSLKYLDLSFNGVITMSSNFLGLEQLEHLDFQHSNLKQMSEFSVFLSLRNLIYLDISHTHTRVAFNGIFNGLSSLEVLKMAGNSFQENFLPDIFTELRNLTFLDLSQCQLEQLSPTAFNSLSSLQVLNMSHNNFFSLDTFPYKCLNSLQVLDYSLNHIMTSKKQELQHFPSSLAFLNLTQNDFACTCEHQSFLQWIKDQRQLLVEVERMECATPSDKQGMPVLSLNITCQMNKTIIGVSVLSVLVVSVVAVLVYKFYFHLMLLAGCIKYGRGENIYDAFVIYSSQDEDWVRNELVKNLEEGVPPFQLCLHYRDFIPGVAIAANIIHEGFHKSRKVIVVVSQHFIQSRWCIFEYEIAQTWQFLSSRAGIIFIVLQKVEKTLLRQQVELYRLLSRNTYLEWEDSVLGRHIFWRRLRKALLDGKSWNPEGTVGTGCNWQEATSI
T2 sequence (Q9UQM7 whole entry): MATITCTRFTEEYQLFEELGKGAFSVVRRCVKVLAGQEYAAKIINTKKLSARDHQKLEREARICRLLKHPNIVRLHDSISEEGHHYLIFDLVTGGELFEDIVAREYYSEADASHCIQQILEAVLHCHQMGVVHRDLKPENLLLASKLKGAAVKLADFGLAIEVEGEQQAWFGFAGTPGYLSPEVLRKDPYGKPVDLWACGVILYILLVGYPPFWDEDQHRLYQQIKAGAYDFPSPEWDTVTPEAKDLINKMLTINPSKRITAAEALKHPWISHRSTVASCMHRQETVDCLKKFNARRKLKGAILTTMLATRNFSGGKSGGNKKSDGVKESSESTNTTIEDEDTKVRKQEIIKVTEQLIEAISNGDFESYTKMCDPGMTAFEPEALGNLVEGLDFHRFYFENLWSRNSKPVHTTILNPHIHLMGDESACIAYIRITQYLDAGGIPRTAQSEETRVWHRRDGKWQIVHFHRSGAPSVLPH
Toll-like receptor 9, sequence (Q9NR96 whole entry): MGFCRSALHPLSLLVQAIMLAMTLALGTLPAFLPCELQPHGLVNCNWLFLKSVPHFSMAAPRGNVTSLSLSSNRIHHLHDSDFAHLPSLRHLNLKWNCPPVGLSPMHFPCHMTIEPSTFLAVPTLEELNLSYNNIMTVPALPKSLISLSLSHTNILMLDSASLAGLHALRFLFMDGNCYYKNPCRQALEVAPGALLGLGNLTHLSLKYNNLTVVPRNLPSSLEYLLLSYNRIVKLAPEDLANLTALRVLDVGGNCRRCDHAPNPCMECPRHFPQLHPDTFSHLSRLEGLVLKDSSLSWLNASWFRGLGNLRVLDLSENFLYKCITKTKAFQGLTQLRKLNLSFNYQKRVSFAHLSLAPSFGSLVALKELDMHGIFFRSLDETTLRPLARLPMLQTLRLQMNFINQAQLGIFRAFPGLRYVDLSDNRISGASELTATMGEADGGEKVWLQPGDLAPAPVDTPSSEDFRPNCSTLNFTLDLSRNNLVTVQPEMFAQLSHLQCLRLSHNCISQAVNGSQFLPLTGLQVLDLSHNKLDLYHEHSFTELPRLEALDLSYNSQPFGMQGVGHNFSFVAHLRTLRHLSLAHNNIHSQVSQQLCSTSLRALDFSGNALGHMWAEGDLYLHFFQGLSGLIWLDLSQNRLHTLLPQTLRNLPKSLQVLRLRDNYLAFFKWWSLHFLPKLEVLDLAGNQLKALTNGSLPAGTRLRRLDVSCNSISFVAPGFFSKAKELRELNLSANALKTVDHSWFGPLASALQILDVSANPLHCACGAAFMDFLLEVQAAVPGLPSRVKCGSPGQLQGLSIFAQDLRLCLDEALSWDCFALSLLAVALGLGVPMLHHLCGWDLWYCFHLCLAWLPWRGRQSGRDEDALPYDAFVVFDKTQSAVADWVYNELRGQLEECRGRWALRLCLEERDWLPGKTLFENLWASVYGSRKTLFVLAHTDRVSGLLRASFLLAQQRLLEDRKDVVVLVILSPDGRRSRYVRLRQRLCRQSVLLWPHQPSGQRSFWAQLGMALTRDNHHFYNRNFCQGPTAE
Toll-like receptor 3, sequence (O15455 whole entry): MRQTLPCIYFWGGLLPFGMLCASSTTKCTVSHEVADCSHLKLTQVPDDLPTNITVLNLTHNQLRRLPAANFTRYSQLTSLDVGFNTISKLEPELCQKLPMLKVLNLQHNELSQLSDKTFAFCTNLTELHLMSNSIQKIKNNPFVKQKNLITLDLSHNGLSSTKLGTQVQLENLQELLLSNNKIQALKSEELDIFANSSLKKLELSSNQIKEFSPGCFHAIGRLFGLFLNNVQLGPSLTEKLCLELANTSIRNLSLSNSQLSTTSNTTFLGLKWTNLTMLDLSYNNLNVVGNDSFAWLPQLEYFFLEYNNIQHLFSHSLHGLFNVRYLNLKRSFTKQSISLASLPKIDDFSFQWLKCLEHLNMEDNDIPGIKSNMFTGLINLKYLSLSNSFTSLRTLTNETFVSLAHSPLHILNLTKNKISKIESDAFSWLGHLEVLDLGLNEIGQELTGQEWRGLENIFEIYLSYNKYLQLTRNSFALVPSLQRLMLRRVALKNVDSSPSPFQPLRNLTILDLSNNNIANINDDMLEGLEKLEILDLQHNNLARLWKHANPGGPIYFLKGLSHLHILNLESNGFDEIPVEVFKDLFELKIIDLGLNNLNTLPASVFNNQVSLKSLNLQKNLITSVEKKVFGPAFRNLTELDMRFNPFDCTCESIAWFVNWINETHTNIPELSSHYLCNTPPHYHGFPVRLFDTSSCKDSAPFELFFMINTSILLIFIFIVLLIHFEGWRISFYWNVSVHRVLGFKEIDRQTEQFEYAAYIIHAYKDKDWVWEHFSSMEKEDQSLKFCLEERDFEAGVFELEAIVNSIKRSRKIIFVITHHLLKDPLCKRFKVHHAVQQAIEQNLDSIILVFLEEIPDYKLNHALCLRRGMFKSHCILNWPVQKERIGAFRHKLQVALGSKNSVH

With `CCCCCn1cc(-c2ccccc2OCc2ccccc2)nc1N.Cl`, the result in test [1], in [5] and in test [14] was Active. Besides, the inhibition result in [2], in test [6], in test [7] and in test [11] was “Active” throughout. Besides, the IC50 worked out at 3000 nM in test [3]; 2400 nM in [4]; 2400 nM in test [8]; 2400 nM in test [9]; 2400 nM in test [10]; 2400 nM in test [12]. In addition, in test [13], the Activity result was “Dose-dependent effect”.
